This is an account of results in the RNAGym collection of RNA variant scans (doi:10.1126/science.aae0568).

B1: tRNA (parent)
chain: GUUCCGUUGGCGUAAUGGUAACGCGUCUCCCUCCUAAGGAGAAGACUGCGGGUUCGAGUCCCGUACGGAACG

This sample holds only a part of the variants without activity.

The variants in this data set derive from B1. Description: yeast fitness relative to wild type (ratio to wild type); higher = fitter; tRNA-Arg(CCU), competitive growth, 37 C, YPD. Put shortly:
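For this measurement, the tRNA-Arg(CCU) gene was varied by chemical synthesis at a 3% per-site mutation rate across 69 sites, and each variant was placed at the native genomic locus in Saccharomyces cerevisiae. The pooled strains went through a 24-hour competition in YPD at 37°C in six parallel replicates, with amplicons from start and end populations read by 100-nucleotide paired-end sequencing. Darwinian fitness relative to wild type followed from the change in each genotype's frequency. Genotypes needed ≥ 100 starting reads, and estimates < 0.5 were set to 0.5.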
A20U U64C: the yeast fitness amounted to 0.902.
As for A45C U59C, the figure is 0.874; as for A15U A20G G52C A65U G67C, no more than 0.5.
For the variant C24U C34U G56C A57G G68U, the yeast fitness is no more than 0.5.
As for A40C C55U, the figure is 0.929.
As for C11U C34G A45C G51A A65U, the figure is no more than 0.5; as for C29G C31U A43C G44C G68C, no more than 0.5; as for G10C U54A, no more than 0.5.
As for C4G C30A A70U, the figure is 0.695; as for G51A G67C, 0.857.
Consider C4G G18A C30U, for which the yeast fitness was determined as 0.57.
As to A14G A20C, the yeast fitness turned out to be 0.813.
As for G23A C61U, the figure is 0.665.
As for U32G A37U, the figure is 0.55.
As for C4U A21C C24U G38A, the figure is no more than 0.5; as for U35A C60A, 0.535.
With U3A U32C A69U, the yeast fitness is 0.685.
As for C60U C61A, the figure is 0.659; as for C11G A20C C55A G67C, no more than 0.5.
As for U7G A20C, the figure is 0.651.
As for A15G U32G A43C, the figure is no more than 0.5.
With U2C A14G G18A U32A G44A G56C, the yeast fitness is no more than 0.5.
As for A21C G68C, the figure is 0.67.
Turning to U13A C27U C66U, the yeast fitness was 0.787.
As for G6A A14G C33A, the figure is no more than 0.5.
As for U13A C61U, the figure is 0.786; as for U28A G39A C46A A57C, no more than 0.5.
Take C5A G17A A42G U64A: the yeast fitness turned out to be 0.606.
In the case of C4G C30G A69U, the yeast fitness was no more than 0.5.
As for C34G C46U C49U, the figure is no more than 0.5; as for U8G U19A C22A C66U, no more than 0.5.
As for U26C U28A C29G A69U, the figure is no more than 0.5.
As for U7G C34U C60A, the figure is no more than 0.5; as for C34A A36G U47C, no more than 0.5.
For the variant U3G C49U G58A G63A, the yeast fitness came out at 0.584.
As for G50C U53C U54A, the figure is no more than 0.5.
As for U3C G9A C34U A65U, the yeast fitness is no more than 0.5.
As for G6A C49A, the figure is 0.625; as for U47G C66G, 0.517; as for U2C U47C, 0.977.
As for U8C G23A A57C, the figure is 0.661; as for G10C C30G C34G A57G C66U, 0.523; as for C11A U59G G63C, no more than 0.5.
As for C27A A45C, the figure is 0.796.
Turning to C4U C34A C62U, the yeast fitness came out at 0.566.
As for C46U C60G A65U, the figure is 0.557; as for C31U C62U, 0.907; as for U2C G18C, 0.723.
As to U13A A57C C66G, the yeast fitness is no more than 0.5.
Consider A20U C29U, for which the yeast fitness is 0.714.
As for U32C C34U A45U A70U, the figure is 0.826.
As for U3C A37C A70G, the figure is 0.555; as for C5U U8C A14C, no more than 0.5; as for G17C C55U G63C G67C, no more than 0.5.
As for C49G C66G, the figure is 0.647.
For C22U U47G U59A, the yeast fitness was no more than 0.5.
As for U32A U54C C55U, the figure is no more than 0.5; as for C22G C29G G51A, 0.536; as for C29A C33G A37G C49U C66U, no more than 0.5.
As for C22A C33G A43C U64C, the figure is 0.534.
As for C27G A37C G52C, the figure is no more than 0.5; as for A20G C34U A43C A57U G58A C62G, no more than 0.5.
Consider C4G C34G A43G A57C, for which the yeast fitness was no more than 0.5.
As to A43U C49G, the yeast fitness is 0.727.
On to A20C G38C G63A A70C, for which the yeast fitness is no more than 0.5.
As for C29U U54C, the figure is 0.83; as for U13A U59A U64A A70C, 0.511; as for C4U G9A C11U C34A, no more than 0.5.
As for C11G U28C A36G A43C, the figure is no more than 0.5; as for U19C U53C G56A, 0.622.
As for U26A C49U G52C, the figure is no more than 0.5; as for C5A A70C, 0.982.
Take U7C U26G A57U C66U: the yeast fitness is no more than 0.5.
As for C4G U8A C22U C46G G63A, the figure is no more than 0.5; as for U2A G9A U19C A69C, 0.685.
As for A43C C49U C55G C61U, the figure is 0.556.
As for C11A A36U, the figure is 0.559; as for C5G A36G G68U, 0.525.
Turning to A20U C49U G67A, the yeast fitness was found to be 0.585.
Turning to G44C G50C G52A U54G C61G, the yeast fitness was no more than 0.5.
Turning to A20C A21U C33G A57C, the yeast fitness was no more than 0.5.
As for A37G A42C A65C A69C, the figure is 0.616; as for G12A A14U U54A A57U, no more than 0.5.
As for G23U A37U, the figure is no more than 0.5; as for G23A A42G A45U G63C U64C, 0.638; as for C11U C27U, 0.906.
In the case of A37G A45C, the yeast fitness amounted to 0.78.
As for G52A G68C, the figure is 0.744; as for A43G C60U C62U, 0.536; as for U2G C11G C30G, 0.614.
As for C4U A36C C46U, the figure is no more than 0.5; as for A14G U19C A21U G68U, no more than 0.5; as for U16C C27G C60G, 0.603.
As for G58A A65C, the yeast fitness stood at 1.05.
For A21G C46A A70C, the yeast fitness was found to be 1.07.
As for C5G A43U A69U, the figure is 0.62.
As for C4U U8C A42G, the figure is 0.69; as for U28C C61G G67A, no more than 0.5.
As for C30A A43U G58C U64G, the figure is no more than 0.5; as for C5A U16G C27U C29U A36U G41A, 0.589; as for U35C A45G C49G G56A A65C, no more than 0.5.
Take C5U U32C G39A: the yeast fitness is 0.584.
As to C31G A42U C66U, the yeast fitness amounted to 0.767.
C11U C24U C34U C61U: the yeast fitness is no more than 0.5.
Take C4A C49U A69C: the yeast fitness is 0.555.
As for C24A C29G U35A A57U, the yeast fitness came to 0.515.
As for G39C G52C, the figure is 0.635; as for C11A A14G C29U A65C, no more than 0.5.
As for G6C U19A G38C C55A, the figure is no more than 0.5; as for U2C U13C A20G U28C A40G, 0.679; as for C11G G56A C62U, no more than 0.5.
With U35C A36C A40U C61G, the yeast fitness is no more than 0.5.
As for C49G U54A G68U A69U, the figure is 0.566; as for C60A G67A, 0.679.
As for G63C A65G, the figure is 0.594; as for C24G G25A C61G G67C G68A, 0.676; as for C22G C27G C33U G39A G41A, no more than 0.5.
As for U7G C60A A69G, the figure is no more than 0.5; as for C5U G12A A15U G63A A70U, no more than 0.5; as for G52A G63A G67A, 0.553.
U7G C27G U28G G52C G58C A65U A70C: the yeast fitness was no more than 0.5.
As for C46A G56C, the figure is 0.642.
As for C5G G6A G25A, the figure is 0.675; as for A20C G44C, 0.688.
As for G9C C22A C34A, the figure is no more than 0.5.
Consider G6U C34U, for which the yeast fitness amounted to 0.573.
As for C4G U16G U19C A21C C49U G50A, the figure is 0.621.
As for C4G A21G A36U U59A, the figure is 0.502.
For the variant U8G G9A U19G U53C C60A, the yeast fitness is no more than 0.5.
As for A21C G23A C24U C31U C49U G67A, the figure is no more than 0.5.
For the variant A36G U59C A69U, the yeast fitness worked out at 0.783.
As for G18C C24G A36C G38C U47C G58C, the figure is no more than 0.5.
For the variant C5A C46A G56C, the yeast fitness is no more than 0.5.
In the case of C4A G6C U8A A20C A21U C31A C33U C46U A57G, the yeast fitness is no more than 0.5.
As for C22G A42U, the figure is 0.699.
As for A37G G50C U54A C61A, the figure is no more than 0.5; as for U13C G18A A69C, 0.719.
For the variant G18A A43C, the yeast fitness was 0.637.
As for A15C G18C U26C C29A C34G, the figure is 0.616; as for G6C A37C G58C U59C, no more than 0.5; as for A20U C22G C60G C66G, no more than 0.5.
As for A36C U47A G48C U54G C62U, the figure is no more than 0.5; as for G6C U8C G48A, 0.664.
Consider C5A U53A, for which the yeast fitness worked out at 0.722.
As for G9A G12A C29G A65U, the figure is no more than 0.5; as for C29G A36G A43U C66A, no more than 0.5.
As for C24U U53A C66U, the figure is 0.55.
As for A20G U35G, the figure is 0.708; as for U7C C46A U64C, 0.545; as for C24U C46G, 1.01.
With G25C C33A, the yeast fitness is 0.758.
As to U16A C30G G44C, the yeast fitness was no more than 0.5.
As for A14U A15G A45C G50A C62U, the figure is 0.526.
On to C24U A42U A43C, for which the yeast fitness is 0.889.
Consider C4G A70C, for which the yeast fitness was 1.08.
Turning to C24U G56C, the yeast fitness was 0.792.
As for U8A C22U U59A, the figure is no more than 0.5; as for G51C G67U, 0.504.
As for C4G G50C C61U, the figure is 0.52; as for C30A G38A G44A, no more than 0.5; as for U26A C34U C49G C66A, no more than 0.5.
As for G12A U32G C33U C55G A70G, the yeast fitness was no more than 0.5.
As for C11G C24U, the figure is 0.583; as for C4G C11A C30G A65G C66U, no more than 0.5.
As for C11U C30U G38C A65G, the figure is 0.506; as for G44A C55A, 0.658; as for C34A C61G G68C, 0.538.
